Values after ≈ are worked out from the molar mass of the structure shown.

The nature of data set [1]: In vitro rat plasma protein binding. The format is in vitro ADME.
Data set [2] relates to IL-4-induced STAT6 phosphorylation in human CD4+ T cells. As to the kind of experiment: IL-4-induced STAT6 phosphorylation, flow cytometry. It is filed as cell-based. Conditions: read-out: IC50, IL-4, STAT6. In outline:
(§1)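 PBMCs were isolated by density gradient from healthy human donor blood, sometimes enriched for lymphocytes or monocytes, and rested. Cells were preincubated with serially diluted test compound (DMSO vehicle), then stimulated with the relevant cytokine. They were fixed (formaldehyde), permeabilized and stained for phospho-STAT, with isotype-control gates and surface-marker cell gating. Flow cytometry gave % phospho-STAT+ cells. Inhibition was calculated versus vehicle-treated stimulated cells to derive IC50.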
In general terms: In flow cytometry, cells or beads pass a laser one at a time.

Data set [3] concerns IFNα-induced STAT1 phosphorylation in human T cells or monocytes. As to the kind of experiment: IFNα-induced STAT1 phosphorylation, flow cytometry. The format is cell-based. Conditions: read-out: IC50, IFNα, STAT1. The gist of the method: as §1
In a further data set the test system is STAT3 phosphorylation. As to the kind of experiment: pSTAT3 in whole lung homogenate, OVA-challenged rats. The format is in vivo, rat. As to conditions: IT dosing, 2 hours after OVA challenge, vs OVA/vehicle. The gist of the method: (§2)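 In the OVA-sensitized, OVA-challenged rat model, test compound was given IT 1 h before challenge. Post-caval lung lobes taken 2 h after challenge were powderized in liquid nitrogen and lysed in buffer with protease/phosphatase inhibitors. Protein was measured by Bradford assay. Lysate (10 µg protein) was run on MSD phospho-STAT3/STAT5a/STAT5b/Akt(T308) plates, and blank-subtracted electrochemiluminescence was read.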

The next data set has as its target T1, JAK3 (Homo sapiens, UniProt P52333).
T1 sequence (P52333 1-1124): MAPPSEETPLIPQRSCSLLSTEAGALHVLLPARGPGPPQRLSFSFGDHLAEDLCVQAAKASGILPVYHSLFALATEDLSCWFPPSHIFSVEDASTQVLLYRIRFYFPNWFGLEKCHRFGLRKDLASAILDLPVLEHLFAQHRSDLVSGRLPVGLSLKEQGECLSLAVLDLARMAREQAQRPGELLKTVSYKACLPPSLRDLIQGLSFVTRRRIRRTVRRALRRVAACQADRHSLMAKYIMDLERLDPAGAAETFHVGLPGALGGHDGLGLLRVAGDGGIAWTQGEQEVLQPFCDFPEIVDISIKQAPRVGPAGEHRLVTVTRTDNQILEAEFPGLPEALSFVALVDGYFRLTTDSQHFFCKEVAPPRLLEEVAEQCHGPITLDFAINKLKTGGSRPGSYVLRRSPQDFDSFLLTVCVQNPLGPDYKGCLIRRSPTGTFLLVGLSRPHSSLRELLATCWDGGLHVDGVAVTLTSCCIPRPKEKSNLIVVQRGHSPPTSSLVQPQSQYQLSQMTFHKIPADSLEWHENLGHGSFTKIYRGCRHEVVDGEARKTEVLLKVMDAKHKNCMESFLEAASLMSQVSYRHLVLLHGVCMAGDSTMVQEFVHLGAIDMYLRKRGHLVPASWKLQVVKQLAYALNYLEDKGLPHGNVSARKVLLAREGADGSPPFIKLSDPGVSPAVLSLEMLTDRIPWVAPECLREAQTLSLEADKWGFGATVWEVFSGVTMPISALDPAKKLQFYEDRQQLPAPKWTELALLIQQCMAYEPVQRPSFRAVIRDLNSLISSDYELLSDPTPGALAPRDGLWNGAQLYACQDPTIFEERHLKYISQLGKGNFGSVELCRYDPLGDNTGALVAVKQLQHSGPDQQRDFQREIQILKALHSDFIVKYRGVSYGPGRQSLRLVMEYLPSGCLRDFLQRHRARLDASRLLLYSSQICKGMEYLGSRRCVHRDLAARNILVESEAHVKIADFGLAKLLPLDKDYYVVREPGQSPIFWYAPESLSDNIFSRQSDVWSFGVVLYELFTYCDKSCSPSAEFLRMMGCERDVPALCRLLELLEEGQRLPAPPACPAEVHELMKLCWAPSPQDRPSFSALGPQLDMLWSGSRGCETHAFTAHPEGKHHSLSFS
As to the kind of experiment: JAK3 enzymatic assay, 1 mM ATP. It is filed as biochemical.

For a further data set, the system named is NF-κB. As to the kind of experiment: NF-κB p65 analysis in lung tissue, OVA rat model. As to conditions: lung tissue 2 hours after OVA challenge. The format is in vivo. In outline:
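In the OVA-sensitized, OVA-challenged rat model, test compound was given IT 1 h before challenge. Lungs were powderized 2 h after challenge and nuclear extracts prepared with a nuclear extraction kit. Nuclear extract (10 µg) was assayed for NF-κB p65 activation by TransAm ELISA-type assay.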

Data set [4] deals with IL-2-induced STAT5 phosphorylation in human T cells. As to the kind of experiment: IL-2-induced STAT5 phosphorylation in human T cells, flow cytometry. The format is cell-based. As to conditions: T-cell, read-out: IC50, IL-2, STAT5 (human). In outline: as §1
The subject of data set [5] is IL-13-induced STAT6 phosphorylation in human CD14+ monocytes. As to the kind of experiment: IL-13-induced STAT6 phosphorylation in monocytes. The format is cell-based. Conditions: Monocyte, read-out: IC50, IL-13, STAT6. The gist of the method:
as §1

The subject of a further data set is pAkt. As to the kind of experiment: pAkt analysis in lung tissue, OVA rat model. It is filed as in vivo. As to conditions: lung tissue 2 hours after OVA challenge. In outline:
as §2

Data set [6] is described as follows: Lung and plasma PK after single intratracheal dose in treatment-naïve rats. It is filed as in vivo. As to conditions: rat. In outline: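 Treatment-naïve rats were given a single IT dose, at a lung-deposited dose of 52 or 30 µg/kg depending on compound. Plasma and lungs were sampled at 0.03, 0.5, 2, 6, 8 and 24 h, three animals per time point. Post-caval lobes were bead-homogenized in Ringer's solution. Samples were protein-precipitated with acetonitrile containing 0.2% formic acid and internal standard, then analysed by LC-MS/MS.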

The nature of data set [7]: In vivo plasma PK after IV dosing in rats. Conditions: rat. The gist of the method: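 Rats received a single IV bolus of test compound, at 1.0 or 0.5 mg/kg depending on compound; n=2. Plasma was then sampled to derive clearance, steady-state volume of distribution and terminal half-life.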
Data set [8] can be described thus: Thermodynamic solubility, pH 7.4. It is filed as physicochemical.
For data set [9], the system named is TSLP-induced production of CCL17 in human CD14+ monocytes. As to the kind of experiment: TSLP-induced CCL17 release in monocytes. The format is cell-based. Conditions: Monocyte, read-out: IC50, TSLP, CCL17. In outline: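 Human monocytes were taken from PBMCs isolated by density gradient from healthy donor blood. They were preincubated with serially diluted test compound (DMSO vehicle), then stimulated with recombinant TSLP. Supernatants were collected by brief centrifugation, and released CCL17 was quantified by ELISA or MSD U-plex immunoassay. Reduction versus vehicle-treated stimulated cells gave IC50.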

A further data set has as its system OVA-challenged rats. Description: Airway and lung inflammation in OVA-induced rat model of asthma. As to conditions: IT. It is filed as in vivo. In outline:
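Rats sensitized IP with OVA (100 µg/rat) in aluminium/magnesium hydroxide on days 0, 14, 21 and challenged day 28 with 1% aerosolized OVA for 30 min. Test compound was given IT under isoflurane at 1 mL/kg, 1 h before challenge (100–3000 µg/kg). BAL (2 × 3 mL RPMI) was taken 24 h post-challenge. Leukocytes were counted automatically, with differentials from Wright-stained cytospins; n=7–10/group.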

In a further data set the test system is STAT5b phosphorylation. Description: pSTAT5b in whole lung homogenate, OVA-challenged rats. It is filed as in vivo, rat. Conditions: IT dosing, 2 hours after OVA challenge, vs OVA/vehicle. In outline: as §2
A further data set can be described thus: Basic pKa, measured. The format is physicochemical.
For data set [10], the system named is IL-12-induced STAT4 phosphorylation in human CD3+ T cells and CD56+ NK cells. Description: IL-12-induced STAT4 phosphorylation, flow cytometry. Conditions: T-cell, read-out: IC50, IL-12, STAT4. The format is cell-based. The gist of the method:
as §1

The nature of data set [11]: Caco-2 permeability, pH 6.5. It is filed as in vitro ADME. As to conditions: human, Caco-2, pH 6.5. Background: Caco-2 cells form a polarised layer with tight junctions and transporters.
Data set [12] has as its system phosphorylated STAT3-positive cell nuclei. As to the kind of experiment: pSTAT3 immunohistochemistry of lung sections, OVA-challenged rats. It is filed as in vivo, rat. Conditions: OVA/AZD4604 1 mg/kg versus OVA/vehicle.
Data set [13] is described as follows: Kinetic solubility, pH 6.8. It is filed as physicochemical. Conditions: pH 6.8, aqueous buffer, kinetic from dmso stock.
The test system of another data set is STAT5a phosphorylation. Description: pSTAT5a in whole lung homogenate, OVA-challenged rats. Conditions: IT dosing, 2 hours after OVA challenge, vs OVA/vehicle. The format is in vivo, rat. The gist of the method:
as §2

The next data set addresses JAK1 (Homo sapiens, UniProt P23458). As to conditions: biochemical assays; cited from earlier work.

Chain of JAK1 (P23458 whole entry): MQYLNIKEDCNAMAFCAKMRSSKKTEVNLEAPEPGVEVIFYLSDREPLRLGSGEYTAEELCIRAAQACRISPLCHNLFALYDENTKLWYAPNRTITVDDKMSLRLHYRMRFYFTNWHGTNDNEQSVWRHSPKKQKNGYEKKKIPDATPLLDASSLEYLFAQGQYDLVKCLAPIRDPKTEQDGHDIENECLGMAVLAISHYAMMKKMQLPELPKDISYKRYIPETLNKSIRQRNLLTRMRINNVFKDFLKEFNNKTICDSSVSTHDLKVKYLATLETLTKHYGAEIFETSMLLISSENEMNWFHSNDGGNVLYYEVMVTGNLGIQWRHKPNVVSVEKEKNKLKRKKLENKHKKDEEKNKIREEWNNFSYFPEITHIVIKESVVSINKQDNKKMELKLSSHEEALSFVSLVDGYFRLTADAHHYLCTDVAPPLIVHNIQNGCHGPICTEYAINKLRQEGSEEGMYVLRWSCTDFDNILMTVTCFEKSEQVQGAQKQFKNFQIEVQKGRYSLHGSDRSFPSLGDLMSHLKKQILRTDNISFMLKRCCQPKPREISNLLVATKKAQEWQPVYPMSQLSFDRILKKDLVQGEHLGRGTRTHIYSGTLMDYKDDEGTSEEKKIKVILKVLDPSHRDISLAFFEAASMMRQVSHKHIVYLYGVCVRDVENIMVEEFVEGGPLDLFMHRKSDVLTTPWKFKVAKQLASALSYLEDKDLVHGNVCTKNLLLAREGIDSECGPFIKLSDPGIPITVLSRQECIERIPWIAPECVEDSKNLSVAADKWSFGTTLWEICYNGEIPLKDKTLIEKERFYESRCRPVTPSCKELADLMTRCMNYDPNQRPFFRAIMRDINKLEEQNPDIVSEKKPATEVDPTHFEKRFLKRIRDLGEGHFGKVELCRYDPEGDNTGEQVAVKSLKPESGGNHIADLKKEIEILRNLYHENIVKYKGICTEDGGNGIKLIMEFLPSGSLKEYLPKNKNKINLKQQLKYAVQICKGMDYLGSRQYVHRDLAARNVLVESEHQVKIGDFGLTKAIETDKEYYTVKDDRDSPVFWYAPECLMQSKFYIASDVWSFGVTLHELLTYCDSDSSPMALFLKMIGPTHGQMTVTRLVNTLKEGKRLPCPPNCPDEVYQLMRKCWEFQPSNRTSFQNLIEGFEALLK

Take `COC[C@H](C(=O)Nc1cccc2c(-c3nc(Nc4cccc(S(C)(=O)=O)c4F)ncc3F)c[nH]c12)N1CCN(C)CC1` [AZD4604]: the “In vitro rat plasma protein binding, % free” value in data set [1] is given as 10.4 % free. For the same compound, the IC50 in data set [2] was 16.9 nM; in [3], 1.2 nM; at JAK3, greater than 10 µM; in data set [4], 21 nM; in data set [5], 23.1 nM; in data set [9], 57 nM. Also, in data set [10], the IC50 was 98 nM. For the same compound, in the data set with STAT3 phosphorylation, the “STAT3 phosphorylation in whole lung homogenates” value is given as “dose-dependently inhibited”. The “effect on NF-κB” value in the data set with NF-κB was “no significant effect”. Moreover, the “effect on pAkt” value in the data set on pAkt is on record as “no significant effect”. Moreover, the “proportion of the dose remaining in whole lung tissue 24 hours after administration” value in data set [6] (IT, assuming 100% lung deposition) was found to be 0.3%. In addition, the half-life in data set [6] (lung, inhaled or intranasal) is roughly 300 min; in data set [6] (lung, other: intratracheal) it was 300 min; in [6] (plasma, inhaled or intranasal) it was roughly 300 min; in data set [7], 252 min. In addition, in [7], the Vd amounted to 9.9 L/kg. Also, the clearance in data set [7] was found to be 33 mL/min/kg. Further, the solubility (thermodynamic) in [8] amounted to 6.6 µM (≈ 3.96 µg/mL). In addition, in the data set on OVA-challenged rats (24 hours after OVA challenge, vs OVA/vehicle), the “eosinophil numbers in BALF” value is reported as “numerically reduced”. The “eosinophil numbers in lung tissue” value with OVA-challenged rats (24 hours after OVA challenge, vs vehicle, to levels seen in saline-challenged animals) is on record as “reduced”. Further, the “cytokines eotaxin and IL-1β in BALF” value in the data set with OVA-challenged rats (vs OVA/vehicle) is reported as “numerically lowered”. Moreover, the “levels of lymphocytes, neutrophils, and macrophages in BALF” value with OVA-challenged rats (vs OVA/vehicle) is “numerically lowered”. In addition, the “STAT5b phosphorylation in whole lung homogenates” value in the data set with STAT5b phosphorylation is reported as “dose-dependently inhibited”. In addition, the pKa in “Basic pKa, measured” came to 7.9. Moreover, the Papp in data set [11] worked out at 6.7 ×10⁻⁶ cm/s. Besides, the “proportion of phosphorylated STAT3-positive cell nuclei in endothelium and bronchial epithelium” value in data set [12] (P < 0.01) is given as “significantly reduced”. In addition, the “proportion of phosphorylated STAT3-positive cell nuclei in the alveolar epithelium” value in data set [12] (P < 0.05) was “significantly reduced”. In [13], this compound returned a solubility (kinetic) of 18 µM (≈ 10.8 µg/mL). For the same compound, the “STAT5a phosphorylation in whole lung homogenates” value in the data set on STAT5a phosphorylation was “dose-dependently inhibited”.

In the case of `CN(CCC#N)C1CCN(C(=O)Cn2cc(NC(=O)c3cnn4cccnc34)c(-c3cc(Cl)ccc3OC(F)F)n2)CC1` [GDC-0214], the “increased selectivity for JAK1 over JAK2” value at JAK1 is recorded as “twofold”.

`CN(CCC#N)C1CCN(C(=O)Cn2cc(NC(=O)c3cnn4cccnc34)c(-c3cc(Cl)ccc3OC(F)F)n2)CC1` [iJak-381]: the “increased selectivity for JAK1 over JAK2” value on JAK1 was “sixfold”.

As usually defined, the IC50 is the concentration at which inhibition is half-maximal. In general, half-life refers to the time in which the quantity being followed falls by half. Low readings indicate fast loss, high ones slow loss. As usually defined, the Vd is a proportionality between amount in the body and measured concentration, not a real space. A high value points to extensive tissue distribution. Usually clearance stands for the rate of elimination divided by the concentration. A lower clearance goes with inefficient removal. The thermodynamic solubility is solubility found after equilibrating the solid with the medium. One may read the pKa as the pH at which an ionisable group is half protonated. Higher therefore signals a weaker acid or stronger base. As usually defined, the Papp is the rate of passage across a membrane or cell layer, normalised by area and donor concentration. Low values mean slow passage, high ones fast passage. As a reminder, the solubility (kinetic) is solubility judged after dilution from a stock solution rather than from solid.

Source of the values: PMC9441147 (Drug Design, Development and Therapy, 2022).
